Active and inactive are the calls of the source. No cut-off for these calls is given here.
System: L6
Test: Stimulation of [3H]2-deoxyglucose uptake in rat L6 cells at 10 uM incubated for 16 hrs by scintillation counting method
Type: functional, cell-based
In short: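 L6 myotubes incubated with the compound […]; insulin at 100 nM for 20 min served as the positive control. Uptake of ³H-2-deoxyglucose measured and expressed as fold stimulation relative to the control condition.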

**Q.** With `COC(=O)c1c(SC)cc(-c2ccccc2)c2c1-c1cn(-c3ccccc3)nc1CC2` as the compound, how does the Activity read?
**A.** The Activity was “inactive”.

— ChEMBL document CHEMBL4138048, “Synthesis of substituted 2H-benzo[e]indazole-9-carboxylate as a potent antihyperglycemic agent that may act through IRS-1, Akt and GSK-3β pathways” (Medchemcomm, 2017)
